What was measured:
[1] = Displacement of [3H]flunitrazepam from GABAA receptor in Sprague-Dawley rat cerebellar membrane; parameters: species or system Cerebellum
Method in brief: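 Cerebella from adult female Sprague–Dawley rats (8–10 weeks) homogenised in ice-cold 50 mM Tris-HCl pH 7.4; 20,000g membrane pellet washed repeatedly. Incubated with N-methyl-[3H]flunitrazepam (~0.3 nM final) at 21 °C for 60 min; nonspecific binding defined with zolpidem. Filtered onto PEI-presoaked GF/B, scintillation counted. IC50 by nonlinear regression from 10–12 concentrations in triplicate; ≥3 independent experiments, mean ± SD.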

[2] = Distribution coefficient, log D by C-18 reversed phase method; type: physicochemical; conditions: octanol/water; read-out: Log D
Method in brief: (§1)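 HPLC logD per European guideline; line 4 on Multisorb RP18-7 C-18 column, line 5 on Supelcosil ABZ+Plus alkyl amide column (both 250 × 4 mm). Solvent A 5% acetonitrile/20 mM ammonium acetate held 0–5 min, then solvent B 80% acetonitrile/20 mM ammonium acetate to 40, 50 or 65 min; 1 mL/min; UV detection. SD reported.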

[3] = Distribution coefficient, log D by alkyl amide reversed phase method; type: physicochemical; conditions: octanol/water; read-out: Log D; method in brief: as §1

| Compound | IC50 [1] [nM] | chromatographic logD [2] | chromatographic logD [3] |
| --- | --- | --- | --- |
| CC(=O)N(CCCCF)c1cccc(-c2ccnc3c(C(=O)c4cccs4)cnn23)c1 | 5.98 | 2.48 | – |
| CN(C(=O)c1ccc(F)cc1)c1cccc(-c2ccnc3c(C(=O)c4cccs4)cnn23)c1 | 14.1 | 2.64 | 2.63 |
| CC(=O)N(CCCF)c1cccc(-c2ccnc3c(C(=O)c4cccs4)cnn23)c1 | 2.78 | 2.35 | 2.38 |
| CC(=O)N(C)c1cccc(-c2ccnc3c(C(=O)c4ccc(F)cc4)cnn23)c1 | 53.3 | 2.34 | 2.38 |
| CN(C(=O)c1ccc([N+](=O)[O-])cc1)c1cccc(-c2ccnc3c(C(=O)c4cccs4)cnn23)c1 | 15.9 | 2.51 | 2.64 |
| CN(CCF)c1cccc(-c2ccnc3c(C(=O)c4cccs4)cnn23)c1 | 17.8 | 2.66 | 2.69 |
| CCC(=O)N(CCCF)c1cccc(-c2ccnc3c(C(=O)c4cccs4)cnn23)c1 | 5.26 | – | – |
| CC(=O)N(C)c1cccc(-c2ccnc3c(C(=O)c4cccs4)cnn23)c1 [INDIPLON] | 3.29 | 2.26 | 2.23 |
| CC(=O)N(CCF)c1cccc(-c2ccnc3c(C(=O)c4cccs4)cnn23)c1 | 5.71 | 2.62 | – |
| CC(C)C(=O)N(CCCF)c1cccc(-c2ccnc3c(C(=O)c4cccs4)cnn23)c1 | 37.7 | 2.55 | 2.68 |

— ChEMBL document CHEMBL1143976, “Synthesis of fluorine substituted pyrazolopyrimidines as potential leads for the development of PET-imaging agents for the GABAA receptors” (Bioorg Med Chem, 2008)
